The list is not random: actives were taken first. Their share in the collection is about 1%.
T cell modulator = modulates CD8 T cell binding to vesicles. 2C CD8+ T cell-vesicle binding, flow cytometry; active compounds read low. response (vesicle binding), % at 7 µM. actives 0.068% (n = 330,000);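 active = response, share of CD8 T cells binding vesicles, and their 90th percentile fluorescence all below set limits, cut at about 80% in these data, passing the limit was not always enough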;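 also: values below 100% mean blocked vesicle binding to the CD8+ T cells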
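material = purified 2C TCR transgenic mouse naive CD8+ T cells | controls = Unloaded micro-vesicles (low), QL9 vesicles with 0.7% DMSO (high) | detection = cytometric PE anti-B7-1 and Alexa647 anti-CD8 signals after 1% paraformaldehyde fixation | incubation = binding step 1.5 h, 37 °C, antibody labelling 20 min, ice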
B2AR ag = agonists of human beta-2 adrenergic receptor inducing internalization. Am2.2-beta2AR cells, FAP receptor internalization, flow cytometry. response, % (test concentration not listed). actives 0.43% (n = 340,000);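 active = response above a set limit, near 3 SD of response in nonfluorescent compounds, cut at about 42% in these data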
Target sequence (P07550 whole entry, looked up): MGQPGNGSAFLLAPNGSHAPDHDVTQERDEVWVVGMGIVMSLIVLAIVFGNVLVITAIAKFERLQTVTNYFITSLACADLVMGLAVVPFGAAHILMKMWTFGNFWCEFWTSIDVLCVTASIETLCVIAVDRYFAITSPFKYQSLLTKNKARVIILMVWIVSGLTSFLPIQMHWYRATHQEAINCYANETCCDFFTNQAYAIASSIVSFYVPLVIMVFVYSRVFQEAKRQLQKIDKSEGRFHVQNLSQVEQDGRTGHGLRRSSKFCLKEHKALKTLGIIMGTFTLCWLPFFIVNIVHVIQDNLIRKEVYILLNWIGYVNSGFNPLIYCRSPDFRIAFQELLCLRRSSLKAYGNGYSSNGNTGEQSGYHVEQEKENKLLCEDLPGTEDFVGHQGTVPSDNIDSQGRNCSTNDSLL
CHOP UPR activ = apoptotic UPR (CHOP) activation | actives 0.34% (n = 330,000) | activation, % at 10 µM | CHO-CHOP luciferase reporter, luminescence; percent of tunicamycin response over DMSO baseline | AID 449763;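 active = at 10 µM dose, activation of 40% or more, normalized to positive control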
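System: CHO-CHOP luciferase reporter cell line | Buffer or medium: F12 medium containing 10% fetal bovine serum | Doses: One dose, 10 µM in 0.5% DMSO | Times: 6 h compound exposure at 37 °C after overnight seeding | Signal: Luciferase luminescence | Read-out: % activation vs tunicamycin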
XBP1 UPR activ = activators of adaptive arm of unfolded protein response (XBP1); CHO-XBP1 luciferase reporter, IRE1-XBP1 UPR activation, luminescence; percent of tunicamycin response, DMSO as zero; activation, % at 20 µM; actives 0.33% (n = 330,000); AID 463104;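 active = versus positive control, 20 µM dose yields 30% or more activation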
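Material: CHO-XBP1 cells stably carrying IRE1-XBP1-driven luciferase reporter | Medium: F12 with 10% serum | Compound dosing: 20 µM single concentration, DMSO 1% | Incubation: Overnight seeding at 37 °C, 6 h compound treatment at 37 °C | Detection: Steady-Glo luminescence read | Read-out basis: % activation of reporter signal versus tunicamycin and DMSO controls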
XBP1 UPR conf = confirmation of adaptive unfolded protein response (XBP1) activators; shares compounds with XBP1 UPR activ; CHO-XBP1 IRE1-XBP1 luciferase reporter, luminescence; activation, % at 20 µM; actives 63% (n = 1,000); AID 485299;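 active = reporter signal at least 30% of the positive control's activation in two or more of four replicate wells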
Large screens that a line does not name were inactive (follow-up assays come after a bar, where shown).

O=C(Nc1ccc(N2CCN(C(=O)c3ccccc3)CC2)c(Cl)c1)c1ccc(Br)o1	none
Cc1ccc(-n2c(SCC(=O)O)nc3c(sc(=S)n3-c3ccc(C)c(C)c3)c2=O)cc1	none
COc1cc(/C=C(\C#N)c2nc3ccccc3[nH]2)ccc1OC(=O)c1ccco1	none
COc1ccc(-c2nn(C)c(=O)c3ccccc23)cc1NC(=O)Cn1nc(C)c2ccccc2c1=O	B2AR ag 48, XBP1 UPR activ 56 | XBP1 UPR conf 82
Cn1cccc1Cc1nnc(SCC(=O)Nc2nc3ccccc3s2)n1CCc1ccccc1	XBP1 UPR activ 30 | XBP1 UPR conf inactive
Oc1ccc(-c2nc3ccc4ccccc4c3c3c2CCC3)cc1O	XBP1 UPR activ 31 | XBP1 UPR conf 51
CCOC(=O)/C=c1\s/c(=C\c2ccc(C)cc2)c(=O)n1CC(=O)NCc1ccco1	XBP1 UPR activ 55 | XBP1 UPR conf inactive
CCOC(=O)c1nnc(-c2ccc(C)cc2)nc1Sc1ccc(Cl)cc1	XBP1 UPR activ 47 | XBP1 UPR conf inactive
COc1cc(CNc2ccccc2SC)ccc1O	none
Cc1ccc2nc(/C(C#N)=C/c3ccccc3C(=O)O)[nH]c2c1	none
COc1ccccc1C1(CCNS(=O)(=O)c2ccc(C)cc2)CCOC(C(C)C)C1 (stereo unspecified)	none (no result: CHOP UPR activ, XBP1 UPR activ)
CCOc1ccc(NC(=S)NC(=O)/C=C/c2ccc(C)cc2)c([N+](=O)[O-])c1	XBP1 UPR activ 213 | XBP1 UPR conf 144
COc1cc2nc(SCC(=O)NCc3ccco3)n(Cc3ccc(Cl)cc3)c(=O)c2cc1OC	XBP1 UPR activ 35 | XBP1 UPR conf inactive
CCC(=O)Nc1ccc(-c2cc(-c3ccccc3)nc(-c3ccc(NC(=O)CC)cc3)n2)cc1	XBP1 UPR activ 82 | XBP1 UPR conf 92
COc1ccc(OC)c(Nc2nc(NCc3ccco3)nc(N)c2[N+](=O)[O-])c1	XBP1 UPR activ 55 | XBP1 UPR conf 62
COC(=O)c1ccc(N2CCN(C)CC2)c(NC(=O)c2ccc(-c3ccc(Cl)cc3)o2)c1	XBP1 UPR activ 45 | XBP1 UPR conf inactive
O=C(/C=C/c1cc([N+](=O)[O-])ccc1OC(F)F)Nc1cccc([N+](=O)[O-])c1	XBP1 UPR activ 102 | XBP1 UPR conf 28
Cc1ccnc(N/C=C(\C#N)c2nc(-c3cccc(Br)c3)cs2)c1	XBP1 UPR activ 91 | XBP1 UPR conf 94
CC/C(=N/Nc1ccccc1Cl)c1cnnc(-c2ccccc2)n1	none
CC(=O)OC1CCC2(C)C3=CCC4(C)C(C(C)=O)=CCC4C3CCC2C1 (stereo unspecified)	none (no result: T cell modulator, CHOP UPR activ, XBP1 UPR activ)
Cc1ccc(C)c(N2CCN(C(=O)c3cc(S(=O)(=O)N4CCOCC4)ccc3F)CC2)c1	XBP1 UPR activ 33 | XBP1 UPR conf inactive
Cc1cccn2c(=O)c3cc(S(=O)(=O)c4ccccc4)c(=N)n(Cc4cccnc4)c3nc12	none
O=C(Nc1ccc(-n2nncc2-c2ccco2)cc1)c1cc2ccccc2oc1=O	XBP1 UPR activ 67 | XBP1 UPR conf inactive
NC(=O)CC(NC(=O)Cc1cccc2ccccc12)c1ccc(NCCOc2ccccc2)c([N+](=O)[O-])c1 (stereo unspecified)	XBP1 UPR activ 48 | XBP1 UPR conf 39
COc1ccc(NC(=O)Nc2ccc3oc(C)nc3c2)cc1	none
COc1ccccc1Nc1nnc(SCC(=O)NC(=O)Nc2ccc3c(c2)OCCO3)s1	XBP1 UPR activ 52 | XBP1 UPR conf 49
O=C(/C=C/c1ccncc1)c1ccc2c(c1)OCCO2	none
NS(=O)(=O)c1ccc(NC(=S)NC(=O)c2ccc(-c3ccccc3)cc2)cc1	XBP1 UPR activ 50 | XBP1 UPR conf inactive
Cc1nc(N)c(C#N)c(-c2ccccc2)c1C	none
Cc1coc2c1C(=O)C(=O)c1c-2ccc2c1CCCC2(C)C	none
Cc1ccc2nsnc2c1NC(=O)c1ccc(-c2cc(Cl)ccc2Cl)o1	XBP1 UPR activ 96 | XBP1 UPR conf 104
COCCCn1c(=NC(=O)c2ccccc2)c(C#N)cc2c(=O)n3cccc(C)c3nc21	XBP1 UPR activ 43 | XBP1 UPR conf inactive
Nc1ccc(NC(=O)c2ccccc2)c2c1C(=O)c1ccccc1C2=O	XBP1 UPR activ 32 | XBP1 UPR conf inactive
O=c1[nH]c(CSc2ncnc3sc(-c4ccccc4)cc23)nc2ccccc12	XBP1 UPR activ 87 | XBP1 UPR conf 142
Cn1c(Cl)cnc1C1CC(=O)c2cc(Cl)ccc2O1 (stereo unspecified)	XBP1 UPR activ 77 | XBP1 UPR conf 130
CCOC(=O)c1c(NC(C)=O)sc2c(OCC(O)CNC(C)(C)C)c(Br)ccc12 (stereo unspecified)	XBP1 UPR activ 62 | XBP1 UPR conf 111
CCC1CCCCN1CCCNC(=O)CS(=O)Cc1nc(-c2ccc(OC)c(OC)c2)oc1C (stereo unspecified)	none
CC(C)(C)C(=O)NC(=S)NNC(=O)c1sc2ccccc2c1Cl	XBP1 UPR activ 35 | XBP1 UPR conf 31
COc1ccc2nc(NC(=O)c3cccc(-c4cc5ccccc5oc4=O)c3)sc2c1	XBP1 UPR activ 78 | XBP1 UPR conf 55
CCC1CCCCN1C(=S)NC(=O)c1cc(S(=O)(=O)N2CCOCC2)ccc1C (stereo unspecified)	none
Cc1cccc(N2CCN(CC(=O)Nc3ccc(-n4cnnn4)cc3)CC2)c1C	none
Cc1ccc(N(CC(=O)NCc2ccc(F)cc2)C(=O)CCC(=O)Nc2ccccn2)cc1C	none
COc1ccccc1NC(=O)COc1cc(Br)c(CNCCCN2CCOCC2)cc1OC	none
CN1CCN(CC(=O)N2N=C(c3cccs3)CC2c2ccco2)CC1 (stereo unspecified)	none
O=C(Cn1ncc(Cl)c(Cl)c1=O)Nc1ccc2c(c1)OCO2	none
O=C(N=Nc1c(O)n(C2OC(=O)c3ccccc32)c2ccccc12)c1ccc(O)cc1 (stereo unspecified)	XBP1 UPR activ 105 | XBP1 UPR conf inactive
CCC/C(=N/Nc1ccc(Cl)cc1)c1cnnc(-c2ccccc2)n1	XBP1 UPR activ 66 (no result: B2AR ag) | XBP1 UPR conf 28
N#C/C(=C/c1cccc(O)c1)C(=O)NCc1ccc(Cl)cc1	none
COc1ccc2nc3cc([N+](=O)[O-])ccc3c(NNc3ccc([N+](=O)[O-])cc3)c2c1	none (no result: T cell modulator, CHOP UPR activ, XBP1 UPR activ)
O=C(Oc1ccc(F)cc1C(=O)/C=C/c1cccs1)c1cccc([N+](=O)[O-])c1	XBP1 UPR activ 38 | XBP1 UPR conf 83
O=C(N/N=C/c1ccco1)c1cc(-c2cccc3ccccc23)n[nH]1	none
O=C(NCC1CC1)c1cccc2c1C(=O)c1ccc(-c3ccc(OC(F)(F)F)cc3)cc1S2(=O)=O	XBP1 UPR activ 41 | XBP1 UPR conf 42
CN(C)CC/C=C1/c2ccc(F)cc2Sc2ccc(Cl)cc21	none
COc1ccc(C2Nc3ccccc3NC3=C2C(=O)CC(C)(C)C3)cc1OC (stereo unspecified)	none

Screening results: PubChem BioAssay, several laboratories
